Test [1] has as its target T1, Retinoic acid receptor alpha/Retinoid X receptor alpha (Homo sapiens) (UniProt P10276+P19793). The test is described as follows: Activity at RARalpha/RXRalpha ligand binding domain assessed as stabilization of RXR helix H12 by fluorescence anisotropy in presence of 1 uM coactivator peptide TIF-NR2. In kind it is protein-complex assay. In short, it runs like this:
(§1)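 Heterodimer (0.120 µM, dye on the RXRα C-terminus) with 10 µM ligand. Anisotropy was read at excitation 470 nm and emission 530 nm, with at least three independent measurements.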

The target of test [2] is T2, Retinoic acid receptor RXR-beta (Homo sapiens) (UniProt P28702).
T2 sequence (whole entry): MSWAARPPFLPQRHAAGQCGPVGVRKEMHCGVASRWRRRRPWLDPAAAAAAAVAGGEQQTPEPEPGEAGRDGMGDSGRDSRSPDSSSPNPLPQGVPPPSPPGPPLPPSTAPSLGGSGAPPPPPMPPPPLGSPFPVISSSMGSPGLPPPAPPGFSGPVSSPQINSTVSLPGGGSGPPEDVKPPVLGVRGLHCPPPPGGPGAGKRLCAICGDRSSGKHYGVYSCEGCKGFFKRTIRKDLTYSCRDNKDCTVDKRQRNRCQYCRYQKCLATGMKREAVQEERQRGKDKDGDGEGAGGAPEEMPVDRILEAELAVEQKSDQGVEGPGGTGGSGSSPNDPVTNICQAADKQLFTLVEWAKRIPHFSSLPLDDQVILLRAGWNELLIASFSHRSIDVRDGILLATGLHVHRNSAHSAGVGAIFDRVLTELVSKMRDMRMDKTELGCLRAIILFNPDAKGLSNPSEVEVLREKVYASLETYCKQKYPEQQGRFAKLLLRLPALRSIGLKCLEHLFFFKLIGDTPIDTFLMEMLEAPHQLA
Briefly: Antagonist activity at Gal4-tagged human RXRbeta receptor expressed in human HeLa cells assessed as inhibition of CD3254-induced transcription at >=10 uM by luciferase reporter assay. The test is classed as functional, cell-based. In short, it runs like this:
(§2)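 Gal4-hRXRβ/(Gal4)5-β-globin-luciferase HeLa reporter cells, maintained in DMEM with 5% FCS and selection antibiotics. Cells were co-treated for 16 h at 37 °C with 3 nM of the reference RXR agonist and increasing compound concentrations. After lysis, luciferase was read as RLU to measure antagonism of agonist-induced transcription.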

In test [3] the target is T1, Retinoic acid receptor alpha/Retinoid X receptor alpha (Homo sapiens). Briefly: Activity at RARalpha/RXRalpha ligand binding domain assessed as stabilization of RXR helix H12 by fluorescence anisotropy. In kind it is protein-complex assay. In short, it runs like this:
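RARα-RXRα LBD heterodimer, 0.120 µM, carrying a fluorescent dye attached to the RXRα C-terminus. Steady-state anisotropy was read with excitation at 470 nm and emission at 530 nm, with ligand at saturating concentration. At least three independent measurements were made per sample.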
(Polarisation of emitted light reports the rotation of a fluorescent probe.)

For test [4] the target is unchanged. Briefly: Activity at RARalpha/RXRalpha ligand binding domain assessed as stabilization of RXR helix H12 by fluorescence anisotropy in presence of up to 10 uM coactivator peptide TIF-NR2. In kind it is protein-complex assay. In short, it runs like this: as §1
The target in test [5] is T2, Retinoic acid receptor RXR-beta (Homo sapiens). The test is described as follows: Activity at Gal4-tagged human RXRbeta receptor expressed in human HeLa cells assessed as relative transcriptional activity by luciferase reporter assay relative to CD3254. In kind it is cell-based. Further details: concentration or dose not given beside the values. In short, it runs like this:
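HeLa cells stably carrying a Gal4-hRXRβ chimera (RXRβ LBD fused to the GAL4 DBD) and a (Gal4)5-β-globin-luciferase reporter. Cells were grown in DMEM with 5% FCS plus G418, puromycin, hygromycin and gentamycin. They were exposed to increasing compound concentrations for 16 h at 37 °C and 5% CO2, then washed, lysed, and read for luciferase luminescence (RLU).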
For orientation: Reporter assays use an easily measured gene product as a stand-in for the process of interest.

Test [6] has the same target. Briefly: Antagonist activity at Gal4-tagged human RXRbeta receptor expressed in human HeLa cells assessed as inhibition of CD3254-induced transcription at 1 uM by luciferase reporter assay. The test is classed as functional, cell-based. In short, it runs like this:
as §2

Calls of active or inactive are those of the source. No cut-off for these calls is given here.

As for `Cc1cc2c(cc1-c1cc(/C=C/C(=O)O)ccc1O)C(C)(C)CCC2(C)C`, the outcome in test [1] was Active.

For `CCCCCCOc1cc(-c2cc(/C=C/C(=O)O)ccc2O)cc2c1C(C)(C)CCC2(C)C`, the result in test [2] and in test [4] was Active. Also, the outcome in test [3] was inactive. The Activity in test [5] is above 10%.

Consider `CCCCCOc1cc(-c2cc(/C=C/C(=O)O)ccc2O)cc2c1C(C)(C)CCC2(C)C`, for which the outcome in test [2] and in test [4] was Active. Also, the result in test [3] was inactive. The Activity in test [5] is above 10%.

`CCCCCOc1cc2c(cc1-c1cc(/C=C/C(=O)O)ccc1O)C(C)(C)CCC2(C)C`: the result in test [3], in test [4] and in test [5] was inactive. For the same molecule, in test [6], the result was Active.

On to `CCCCOc1cc(-c2cc(/C=C/C(=O)O)ccc2O)cc2c1C(C)(C)CCC2(C)C`, for which the outcome in test [2] and in test [4] was Active. Besides, in test [3], the outcome was inactive. The Activity in test [5] is above 10%.

Regarding `CCCOc1cc(-c2cc(/C=C/C(=O)O)ccc2O)cc2c1C(C)(C)CCC2(C)C`, the outcome in test [2] and in test [4] was Active. In addition, the outcome in test [3] was inactive. In test [5], the Activity was above 10%.

As to `CCOc1cc(-c2cc(/C=C/C(=O)O)ccc2O)cc2c1C(C)(C)CCC2(C)C`, the outcome in test [2] and in test [4] was Active. Moreover, the outcome in test [3] was inactive. The Activity in test [5] was above 10%.

In the case of `COc1cc(-c2cc(/C=C/C(=O)O)ccc2O)cc2c1C(C)(C)CCC2(C)C`, the result in test [2] and in test [4] was Active. The outcome in test [3] was inactive. The Activity in test [5] was above 30%.

For `CCCCCCOc1cc2c(cc1-c1cc(/C=C/C(=O)O)ccc1O)C(C)(C)CCC2(C)C`, the result in test [4] was inactive.
